Among the data in ChEMBL document CHEMBL1127388, “Synthesis and structure-activity relationships in a series of antiinflammatory corticosteroid analogues, halomethyl androstane-17 beta-carbothioates and -17 beta-carboselenoates” (1994) are Activity values, retold here.

Holding throughout (format): functional
Test [1] concerns Rattus norvegicus. Briefly: Topical anti-inflammatory activity relative to fluocinolone acetonide in rats. The procedure, abridged:
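Modified Tonelli croton oil ear test: rats (54–70 g), 7 groups of 10; graded steroid doses in croton oil (5 vol)/EtOH (20)/Et₂O (75), 0.04 mL to inner aspect of both ears (reference 0.06, 0.25, 1 µg); control gets unmedicated oil. After 6 h, CO₂ kill, ears weighed separately; relative potency by ANOVA on log dose and ear weight.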

Test [2] deals with Mus musculus. Briefly: Systemic corticosteroid activity after topical application relative to fluocinolone acetonide in mice. The procedure, abridged:
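Mice (25–30 g), nine groups of 10, given topical steroid in acetone daily for seven consecutive days; reference fluocinolone acetonide daily doses 0.47, 1.9, 7.5 and 30 µg; vehicle controls. Day after last dose, Et₂O vapor stress 1 min, re-anaesthetised with Et₂O; blood of two mice pooled; plasma corticosterone read fluorimetrically; potency from log daily dose vs corticosterone.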

The species named for another test is Homo sapiens. Description: Tested for human vasoconstrictor activity relative to fluocinolone acetonide (100).
For test [3], the system named is Mus musculus. Description: Topical anti-inflammatory activity relative to fluocinolone acetonide in mice. The method in brief:
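Croton oil ear test in mice (22–28 g), nine groups of 10; steroid dissolved in croton oil (2 vol)/EtOH (20)/Et₂O (78), 0.02 mL to inner aspect of both ears; reference doses 0.015, 0.06, 0.25, 1 µg; untreated-oil controls; ears weighed after 6 h; potency from log dose vs ear weight.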

The subject of test [4] is Rattus norvegicus. Briefly: Systemic corticosteroid activity after topical application relative to fluocinolone acetonide in rats. The method in brief: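 Rats (170–200 g), seven groups of six, fur clipped, ca. 2 cm² dorsal area dosed once daily for seven days with steroid in acetone (0.02 mL; reference 0.5, 2, 8 µg). Day after final dose: Et₂O stress 1 min, 20 min later pentobarbitone i.p., cardiac blood; fluorimetric plasma corticosterone or adrenal weights; potency from log daily dose.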

Molecules are shown by their SMILES.

In the case of `CCCC(=O)O[C@]1(C(=O)SCF)[C@H](C)CC2C3C[C@H](F)C4=CC(=O)C=C[C@]4(C)[C@@]3(F)[C@@H](O)C[C@@]21C` (stereo partly specified), the Activity is reported as 55 in the test on Rattus norvegicus [1], 0.7 in the test on Mus musculus [2], 299 in the test listed under Homo sapiens and 55 in the test with Mus musculus [3].
With `C=C1CC2C3CCC4=CC(=O)C=C[C@]4(C)[C@@]3(F)[C@@H](O)C[C@]2(C)[C@@]1(OC(=O)CC)C(=O)SCCl` (stereo partly specified), the Activity with Rattus norvegicus [1] was 12; in the test on Mus musculus [2] it was 2; in the test filed under Homo sapiens it was 365; with Mus musculus [3], 42; with Rattus norvegicus [4], 0.8.
As for `CCC(=O)O[C@]1(C(=O)SCCl)CCC2C3CCC4=CC(=O)C=C[C@]4(C)[C@@]3(F)[C@@H](O)C[C@@]21C` (stereo partly specified), the Activity with Mus musculus [2] was found to be 100; in the test filed under Homo sapiens, 916; in the test on Mus musculus [3], 20.
`CC(=O)O[C@]1(C(=O)SCF)[C@H](C)CC2C3C[C@H](F)C4=CC(=O)C=C[C@]4(C)[C@@]3(F)[C@@H](O)C[C@@]21C` (stereo partly specified): the Activity was determined as 88 in the test with Rattus norvegicus [1]; 2.9 in the test with Mus musculus [2]; 392 in the test listed under Homo sapiens; 76 in the test on Mus musculus [3]; 3 with Rattus norvegicus [4].
On to `CCC(=O)O[C@]1(C(=O)SCF)[C@@H](C)CC2C3CCC4=CC(=O)C=C[C@]4(C)[C@H]3[C@@H](O)C[C@@]21C` (stereo partly specified), for which the Activity in the test with Rattus norvegicus [1] was determined as 44; in the test filed under Homo sapiens, 800; with Mus musculus [3], 50; in the test on Rattus norvegicus [4] it was 5.1.
Turning to `C=C1CC2C3CCC4=CC(=O)C=C[C@]4(C)[C@@]3(F)[C@@H](O)C[C@]2(C)[C@@]1(OC(=O)CC)C(=O)[Se]CCl` (stereo partly specified), the Activity with Rattus norvegicus [1] is recorded as 16; in the test with Mus musculus [2] it was 2; in the test filed under Homo sapiens, 200; in the test on Mus musculus [3], 40.
In the test filed under Homo sapiens, `CCC(=O)O[C@]1(C(=O)SCBr)[C@@H](C)CC2C3CCC4=CC(=O)C=C[C@]4(C)[C@@]3(F)[C@@H](O)C[C@@]21C` (stereo partly specified) registered an Activity of 254.
The same measure, in the same setting: to `CCC(=O)O[C@]1(C(=O)SCI)[C@@H](C)CC2C3CCC4=CC(=O)C=C[C@]4(C)[C@@]3(F)[C@@H](O)C[C@@]21C` (stereo partly specified) belongs 41.
For `CCC(=O)O[C@]1(C(=O)SCCl)[C@@H](C)CC2C3CCC4=CC(=O)C=C[C@]4(C)[C@@]3(F)[C@@H](O)C[C@@]21C` (stereo partly specified), the Activity was 36 in the test with Rattus norvegicus [1]; 44 in the test with Mus musculus [2]; 1469 in the test filed under Homo sapiens; 41 in the test with Mus musculus [3]; 0.9 with Rattus norvegicus [4].
As to `C=C1CC2C3CCC4=CC(=O)C=C[C@]4(C)[C@@]3(F)[C@@H](O)C[C@]2(C)[C@@]1(OC(=O)CC)C(=O)[Se]C` (stereo partly specified), the Activity is 19 in the test on Rattus norvegicus [1], 187 in the test listed under Homo sapiens, 27 with Mus musculus [3] and less than 0.2 in the test with Rattus norvegicus [4].
For `CCC(=O)O[C@]1(C(=O)SCCl)[C@@H](C)CC2C3CCC4=CC(=O)C=C[C@]4(C)[C@H]3[C@@H](O)C[C@@]21C` (stereo partly specified), the Activity in the test on Rattus norvegicus [1] was found to be 29; in the test filed under Homo sapiens, 295; in the test with Mus musculus [3], 27; in the test with Rattus norvegicus [4] it was 1.4.
Consider `C=C1CC2C3CCC4=CC(=O)C=C[C@]4(C)[C@@]3(F)[C@@H](O)C[C@]2(C)[C@@]1(OC(=O)CC)C(=O)SCF` (stereo partly specified), for which the Activity in the test with Rattus norvegicus [1] is given as 20; with Mus musculus [2], 44; in the test listed under Homo sapiens, 1497; with Mus musculus [3], 41; in the test on Rattus norvegicus [4] it was 2.5.
Take `C=C1CC2C3C[C@H](F)C4=CC(=O)C=C[C@]4(C)[C@@]3(F)[C@@H](O)C[C@]2(C)[C@@]1(OC(=O)CC)C(=O)SCF` (stereo partly specified): the results for the Activity in the test on Mus musculus [2], in the test listed under Homo sapiens and in the test on Mus musculus [3] were more than 100, 1048 and 197, respectively.
In the test listed under Homo sapiens, `CCCC(=O)O[C@]1(C(=O)SCCl)[C@@H](C)CC2C3CCC4=CC(=O)C=C[C@]4(C)[C@@]3(F)[C@@H](O)C[C@@]21C` (stereo partly specified) gave an Activity of 143.
For the compound `CCC(=O)O[C@]1(C(=O)SCF)[C@@H](C)CC2C3CCC4=CC(=O)C=C[C@]4(C)[C@@]3(F)[C@@H](O)C[C@@]21C` (stereo partly specified), the Activity in the test on Rattus norvegicus [1] amounted to 39; with Mus musculus [2] it was 450; in the test filed under Homo sapiens it was 1262; in the test with Mus musculus [3], 89; in the test on Rattus norvegicus [4] it was 13.
For `CCC(=O)O[C@]1(C(=O)SCF)CCC2C3CCC4=CC(=O)C=C[C@]4(C)[C@@]3(F)[C@@H](O)C[C@@]21C` (stereo partly specified), in that order: 39, 149, 1984, 63 and 1.5.
`CCC(=O)O[C@]1(C(=O)SCF)[C@H](C)CC2C3CCC4=CC(=O)C=C[C@]4(C)[C@@]3(F)[C@@H](O)C[C@@]21C` (stereo partly specified) came in with an Activity in the test listed under Homo sapiens of 653.
Regarding `CCC(=O)O[C@]1(C(=O)SCCl)[C@H](C)CC2C3C[C@H](F)C4=CC(=O)C=C[C@]4(C)[C@@]3(F)[C@@H](O)C[C@@]21C` (stereo partly specified), the Activity in the test on Rattus norvegicus [1] is given as 29; in the test on Mus musculus [2] it was 0.04; in the test listed under Homo sapiens it was 124; in the test with Mus musculus [3], 56; with Rattus norvegicus [4], less than 0.02.
For `CC(=O)O[C@]1(C(=O)SCCl)[C@@H](C)CC2C3CCC4=CC(=O)C=C[C@]4(C)[C@@]3(F)[C@@H](O)C[C@@]21C` (stereo partly specified), in that order: 24, 14.7, 544, 59 and 0.5.
On to `C=C1CC2C3C[C@H](F)C4=CC(=O)C=C[C@]4(C)[C@@]3(F)[C@@H](O)C[C@]2(C)[C@@]1(OC(=O)CC)C(=O)SCCl` (stereo partly specified), for which the Activity is given as more than 100 with Mus musculus [2], 170 in the test listed under Homo sapiens and 108 in the test on Mus musculus [3].
In the case of `CCC(=O)O[C@]1(C(=O)SCF)CCC2C3C[C@H](F)C4=CC(=O)C=C[C@]4(C)[C@H]3[C@@H](O)C[C@@]21C` (stereo partly specified), the Activity with Rattus norvegicus [1] is 97; in the test on Mus musculus [2] it was more than 200; in the test listed under Homo sapiens, 697; with Mus musculus [3], 56.
Regarding `CC(=O)O[C@]1(C(=O)SCF)[C@@H](C)CC2C3CCC4=CC(=O)C=C[C@]4(C)[C@@]3(F)[C@@H](O)C[C@@]21C` (stereo partly specified), the Activity in the test with Rattus norvegicus [1] is given as 40; in the test filed under Homo sapiens it was 1388; with Mus musculus [3], 67; in the test with Rattus norvegicus [4], 13.5.
On to `CC1(C)O[C@@H]2C[C@H]3[C@@H]4C[C@H](F)C5=CC(=O)C=C[C@]5(C)[C@@]4(F)[C@@H](O)C[C@]3(C)[C@]2(C(=O)CO)O1` [FLUOCINOLONE ACETONIDE], for which the Activity with Rattus norvegicus [1], in the test on Mus musculus [2], in the test listed under Homo sapiens, with Mus musculus [3] and in the test on Rattus norvegicus [4] was 100 in each case.
`CCC(=O)O[C@]1(C(=O)SCF)[C@H](C)C[C@H]2[C@@H]3C[C@H](F)C4=CC(=O)C=C[C@]4(C)[C@@]3(F)[C@@H](O)C[C@@]21C` [FLUTICASONE PROPIONATE]: the Activity in the test with Rattus norvegicus [1] is listed as 85; with Mus musculus [2], 1; in the test listed under Homo sapiens it was 945; with Mus musculus [3] it was 113; in the test on Rattus norvegicus [4] it was 1.5.
